Measured values reported in publication PMC8958665 (ACS infectious diseases, 2021).
≈ marks a conversion by molar mass, not a printed value. Where two headings read alike, the source gives them in different places.

Assays:
AB4106 = assay: MIC in the presence of polymyxin B nonapeptide; type: cell-based, Acinetobacter baumannii; settings: 10 μg/mL
NF-κB = NF-κB luciferase reporter assay in HEK293 recombinant cells; type: cell-based; settings: Homo sapiens, HEK293, read-out: Inhibition of NF-κB IC50
K. pneumoniae B9 (KPB9) [1] = assay: Broth microdilution standalone MIC, KPB9; type: cell-based; settings: Klebsiella pneumoniae, read-out: standalone MIC against KPB9
[2] = tested on: A. baumannii 4106 (AB4106); assay: Broth microdilution standalone MIC, AB4106; type: cell-based; settings: Acinetobacter baumannii, read-out: standalone MIC against AB4106
K. pneumoniae B9 (KPB9) [3] = assay: Broth microdilution colistin potentiation, KPB9; type: cell-based, Klebsiella pneumoniae
[4] = tested on: A. baumannii 4106 (AB4106); assay: Broth microdilution colistin potentiation, AB4106; type: cell-based, Acinetobacter baumannii
[5] = tested on: colistin-resistant A. baumannii strains; type: cell-based, Acinetobacter baumannii; settings: no adjuvant
[6] = tested on: P. aeruginosa strains TRPA161 and TRPA162; assay: Colistin potentiation, colistin-resistant P. aeruginosa strains; type: cell-based, Pseudomonas aeruginosa; settings: no adjuvant
Method in brief: (§1)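 Broth microdilution in CAMHB: strains are grown 6 h and diluted to 5 × 10^5 CFU/mL. Test compound is added from DMSO stock, and colistin (from water stock) is serially diluted in the compound-dosed suspension. An undosed aliquot gives the colistin MIC alone. Plates are incubated stationary at 37 °C for 16 h and read at OD600. MIC is 90% growth inhibition versus untreated. Run in duplicate, repeated at least twice.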

[7] = tested on: colistin-resistant K. pneumoniae strains; assay: Colistin potentiation, panel of colistin-resistant K. pneumoniae strains; type: cell-based, Klebsiella pneumoniae; settings: no adjuvant
Method in brief: as §1

**Q.** How did the “toxicity against AB4106” value (AB4106) turn out when polymyxin B nonapeptide [PMBN] was run?
**A.** Its value is “no toxicity”.

**Q.** Which results are given for O=C(Nc1cc(C(F)(F)F)cc(C(F)(F)F)c1)c1cc(Cl)ccc1O [IMD-0354 4, IMD-0354]?
**A.** IC50 (NF-κB): 1070 ± 60 nM; MIC (K. pneumoniae B9 (KPB9) [1]): 50 µM (≈ 19.2 µg/mL); MIC [2]: 50 µM (≈ 19.2 µg/mL); KPB9 colistin MIC in the presence of compound (K. pneumoniae B9 (KPB9) [3]; compound at 5 μM, KPB9): 0.5 µg/mL; KPB9 fold reduction of colistin MIC (K. pneumoniae B9 (KPB9) [3]; compound at 5 μM, vs colistin alone (512 μg/mL)): 1024 fold; AB4106 colistin MIC in the presence of compound ([4]; compound at 5 μM, AB4106): 2 µg/mL; AB4106 fold reduction of colistin MIC ([4]; compound at 5 μM, vs colistin alone (2048 μg/mL)): 1024 fold

**Q.** For colistin, which “colistin MIC alone” value ([5]; strain AB 1E4) is on record?
**A.** The value was over 512 µg/mL.

**Q.** What about the “colistin MIC alone” value ([5]; strain AB 1F9) of the same molecule?
**A.** The value was over 512 µg/mL.

**Q.** And the “colistin MIC alone” value ([5]; strain AB 1G2)?
**A.** The value was over 512 µg/mL.

**Q.** And the “colistin MIC alone” value ([5]; strain AB 2A8)?
**A.** Its value is over 512 µg/mL.

**Q.** And the “colistin MIC alone” value ([5]; strain AB 3941)?
**A.** The value was 1024 µg/mL.

**Q.** And the “colistin MIC alone” value ([5]; strain AB 4112)?
**A.** The value was 2048 µg/mL.

**Q.** What about the “colistin MIC alone” value ([5]; strain AB 17978 mcr-1) of the same molecule?
**A.** The value was 64 µg/mL.

**Q.** And the “colistin MIC alone” value ([6]; strain TRPA 161)?
**A.** The value was 1024 µg/mL.

**Q.** And the “colistin MIC alone” value ([6]; strain TRPA 162)?
**A.** The value was 1024 µg/mL.

**Q.** And the “colistin MIC alone” value ([7]; strain KP C3)?
**A.** Its value is 128 µg/mL.

**Q.** And the “colistin MIC alone” value ([7]; strain KP E2)?
**A.** Its value is 512 µg/mL.

**Q.** And the “colistin MIC alone” value ([7]; strain KP F3)?
**A.** The value was 128 µg/mL.

**Q.** What about the “colistin MIC alone” value ([7]; strain KP F9) of the same molecule?
**A.** Its value is 256 µg/mL.

**Q.** And the “colistin MIC alone” value ([7]; strain KP F2210291 mcr-1)?
**A.** Its value is 16 µg/mL.

**Q.** What about the “colistin MIC alone” value ([7]; strain KP H2) of the same molecule?
**A.** The value was 256 µg/mL.

**Q.** What about the “colistin MIC alone” value ([7]; strain KP I2) of the same molecule?
**A.** Its value is 512 µg/mL.

**Q.** What about the “KPB9 MIC of colistin alone” value (K. pneumoniae B9 (KPB9) [3]; no adjuvant) of the same molecule?
**A.** Its value is 512 µg/mL.

**Q.** What about the “AB4106 MIC of colistin alone” value ([4]; no adjuvant) of the same molecule?
**A.** The value was 2048 µg/mL.
